This is a sample that favours compounds with a hit; in the whole collection about 2.1% have one here.
NS3 helicase inh: inhibitors of HCV NS3 helicase, primary screen, biochemical, Cy5 molecular beacon fluorescence; Hepatitis C virus NS3 helicase; NS3 helicase DNA unwinding; inhibition, % at 10.9 µM; 0.56% of 290,000 active; AID 1800, 2009;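 active means inhibition above the mean of all tested compounds plus 3 SD, set per campaign, cut at about 35% in these data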;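 further: 0% = DMSO wells and 100% = thioflavine S control wells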
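System: Hepatitis C virus NS3 helicase domain fragment enzyme | Reagent: Annealed dual-labelled DNA beacon duplex, ATP-started | Compound dosing: 10.9 µM single point, 0.8% DMSO | Incubation: 1 h reaction at 25 °C, ATP-initiated | Technique: Cy5 fluorescence | Evaluation: Percent inhibition from t60/t0 fluorescence ratio | Benchmarks: Low DMSO, high thioflavine S at 110 µM | Replication: Singlicate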
IMP-1 inh: IMP-1 metallo-beta-lactamase inhibitors, primary screen, biochemical, epi-absorbance readout, Pseudomonas aeruginosa enzyme; inhibition, % at 5.6 µM; 0.45% of 290,000 active; purified IMP-1, nitrocefin hydrolysis, epi-absorbance fluorescence; metallo-beta-lactamase IMP-1 (Pseudomonas aeruginosa); AID 1556, 2009;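 active means inhibition above the mean plus 3 SD of all compounds in the same screening run, cut at about 4.5% in these data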;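 further: 0% = IMP-1 with DMSO and 100% = DMSO wells lacking enzyme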
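system = purified recombinant IMP-1 beta-lactamase | amount = 0.2 nM IMP-1, as dispensed | medium = HEPES buffer pH 7.1 with ZnSO4 and Brij 35 | times = 25 °C, 15 min preincubation, 25 min reaction | detection = plate fluorescence quenching by hydrolysis product, ex 480/em 530 nm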
VIM-2 inhibitor: VIM-2 metallo-beta-lactamase inhibitors, primary screen, biochemical, epi-absorbance readout, Pseudomonas aeruginosa enzyme. purified VIM-2, nitrocefin hydrolysis, epi-absorbance fluorescence. inhibition, % at 5.6 µM. 0.89% of 290,000 active. AID 1527, 2009;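 active means inhibition above the mean of all tested compounds plus 3 SD, cutoff set per screening run, cut at about 7.5% in these data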;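 further: red hydrolysis product quenches plate fluorescence so inhibitors raise well fluorescence; 0% = enzyme with DMSO and 100% = DMSO without enzyme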
UBC9 SUMO inh: inhibitors of in vitro SUMOylation cascade, primary screen, biochemical, HTRF, uHTS; inhibition, % at 35 µM; 0.36% of 290,000 active; SUMO-conjugating enzyme UBC9 (Homo sapiens), P63279; HTRF SUMOylation assay, SAE1/SAE2 + UBC9; in the data active means inhibition above about 50%, passing the limit was not always enough
Target sequence (P63279 whole entry, looked up): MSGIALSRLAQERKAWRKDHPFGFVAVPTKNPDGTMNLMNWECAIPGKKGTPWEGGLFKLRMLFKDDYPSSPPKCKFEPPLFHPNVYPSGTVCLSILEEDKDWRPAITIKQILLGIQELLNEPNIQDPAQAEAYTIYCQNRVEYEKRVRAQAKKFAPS
DNA FID counter-1: compounds displacing fluorescent DNA intercalator, primary screen, artefact control for HCV NS3 helicase inhibitor project, biochemical, FID fluorescence; AID 1845, 2009; 0.17% of 290,000 active; DNA fluorescent intercalator displacement; inhibition, % at 7.9 µM;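 further: 0% = vehicle and 100% = reference compound; higher means more ethidium bromide displaced from hairpin DNA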
NS3 hel confirm: HCV NS3 helicase inhibitors, retest, confirmation, biochemical, Cy5 molecular beacon fluorescence, triplicate; shares compounds with NS3 helicase inh; NS3 helicase DNA unwinding; inhibition, % at 10.9 µM; 31% of 1,600 active; AID 1943, 2009;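 active means inhibition above the mean of all tested compounds plus 3 SD, cutoff set per campaign, cut at about 36% in these data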
DNA FID counter-2: compounds displacing fluorescent DNA intercalator, artefact control for HCV NS3 helicase inhibitor project, biochemical, FID fluorescence, triplicate | inhibition, % at 7.9 µM | DNA fluorescent intercalator displacement | 4% of 1,600 active | shares compounds with NS3 helicase inh | AID 1945, 2009;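 further: 0% = vehicle and 100% = reference compound; higher means more displacement of ethidium bromide from the DNA hairpin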
Numbers without * were called inactive; · = no result shown. Unless noted, no stated cut-off is given here; in the data, active means inhibition above about 37%; inactive means the rest.

SMILES	NS3 helicase inh	IMP-1 inh	VIM-2 inhibitor	UBC9 SUMO inh	DNA FID counter-1	NS3 hel confirm	DNA FID counter-2
CCN1CCN(Cc2ccc(NC(=O)c3cc(NC(=O)C(=O)c4c[nH]c5ccccc45)cc(OC)c3)cc2C(F)(F)F)CC1	·	·	·	2	·	·	·
Cc1cc(C)n(C(=O)CNC(=O)c2ccc(Cl)cc2Cl)n1	-1	-5	-1	-5	-12	·	·
O=C(O)c1cccnc1SCc1cccc(Br)c1	38*	-3	-2	8	-17	-13	27
COc1ccc(CCNC(=O)c2c(O)c3ccccc3[nH]c2=O)cc1	0	-2	-2	-2	-9	·	·
Cc1ccc(S(=O)(=O)NNC(=O)CCC(=O)Nc2ccccc2Cl)cc1	7	-3	-2	9	-12	·	·
CC(/C=C1\SC(=S)N(NS(=O)(=O)c2ccc(C)cc2)C1=O)=C\c1ccccc1	43*	-4	-4	59*	-24	86*	1
CC(C)(CNC(=O)c1ccc(Br)o1)CNC(=O)c1ccc(Br)o1	10	-1	-1	3	-16	·	·
Cc1ccc(NC(N)=S)cc1	36*	-1	1	11	-2	2	3
CC(C)(C)NC(=O)CSc1ncnc2c1cnn2-c1ccccc1	13	-2	-2	7	-30	·	·
O=C(Cc1ccc(Br)cc1)N1CCN(C(=O)c2ccco2)CC1	38*	-2	1	21	-13	-4	-3
Cc1ccc(-c2nnc(N3CCCCC3)c3ccccc23)cc1	-2	-2	2	15	-34	·	·
COc1cc(C2/C(=C(\O)c3ccc4c(c3)OCCO4)C(=O)C(=O)N2Cc2ccccc2)ccc1O (stereo not given)	22	0	0	3	-55	·	·
Cc1nn(Cc2ccc(Cl)c(Cl)c2)c(C)c1NC(=O)c1cc(-c2ccco2)on1	40*	-1	0	-4	-42	-9	-55
Cc1cc2c(cc1S(=O)(=O)Nc1cccc(C)c1C)n(C)c(=O)c(=O)n2C	1	-3	-2	-4	-13	·	·
CC(C)N(C)CCOC(=O)C1COc2ccccc2O1 (stereo not given)	-4	-3	-3	20	6	·	·
CC(C)C[C@H](NC(=O)[C@H](Cc1ccccc1)n1c(=O)[nH]c2ccccc2c1=O)C(=O)N1CCC[C@@H]1C(=O)O	39*	0	1	19	-24	-21	-23
CN(C)c1ccc(N/C=C/C(=O)C(C)(C)C)cc1	48*	-3	-2	-27	0	19	26
O=C(Nc1ccccc1Cl)c1sccc1-c1ccccc1	-16	-2	-5	-12	-15	·	·
CC(/C=C1\SC(=S)N(c2ccc(C(=O)O)cc2)C1=O)=C\c1ccccc1	4	-2	-1	25	-14	·	·
O=C(NC(Cc1ccccc1)C(=O)O)/C(=C/c1ccc(Br)cc1)NC(=O)c1ccc(Br)o1 (stereo not given)	41*	-4	-3	5	-35	38*	-19
COc1cc(C=C(c2nc3ccccc3s2)c2nc3ccccc3s2)cc(OC)c1O	39*	0	-1	6	-8	-27	-8
COCCCNC(=O)c1nc2ccccc2c(=O)n1NC(=O)Nc1c(Cl)cccc1Cl	4	-4	-2	3	-18	·	·
COC(=O)Cn1c(=O)c2c(nc3n2CCCN3Cc2ccccc2)n(C)c1=O	-11	-4	0	4	-26	·	·
Cc1ccc(-n2nc(C)c3c2OC(N)=C(C#N)C3c2ccoc2)cc1 (stereo not given)	45*	-2	0	85	-12	-18	18
CC(C)(C)c1ccc(C2C(C(=O)c3ccco3)=C(O)C(=O)N2CC2CCCO2)cc1 (stereo not given)	37*	-3	-1	-7	-44	10	-13
SMILES	NS3 helicase inh	IMP-1 inh	VIM-2 inhibitor	UBC9 SUMO inh	DNA FID counter-1	NS3 hel confirm	DNA FID counter-2
CC1=NN(c2ccccc2)C(=O)/C1=C/C=C/C=C/N(C)C	39*	-5	-2	-22	-23	-16	12
Cc1ccccc1OCC(=O)OCC(=O)Nc1ccc(S(N)(=O)=O)cc1	-10	-2	-2	-1	-2	·	·
O=C(CCCN1C(=O)c2cccc3cccc(c23)C1=O)NCc1ccco1	-3	-2	0	23	9	·	·
Cn1c(SCc2cccc(F)c2)nnc1-c1ccncc1	-6	-2	-2	2	-6	·	·
CCNc1ccccc(C(=O)/C=C/c2ccc3c(c2)OCO3)c1=O	16	0	0	33	-19	·	·
CC1=CC(C)(C)Nc2ccc(OC(=O)CN3C(=O)c4ccccc4C3=O)cc21	1	0	1	-7	-14	·	·
COc1cc(NC(=O)CSc2nnc(-c3ccncc3)o2)cc(OC)c1OC	0	-3	-1	2	-11	·	·
COc1ccccc1C(NC(C)=O)c1cc(Cl)c2cccnc2c1O (stereo not given)	40*	-4	-2	33	-23	-8	-4
COc1ccc(/C=C2\N=C(C)OC2=O)cc1[N+](=O)[O-]	15	-2	-2	-10	-2	·	·
Cc1cc(-c2csc(NC(=O)c3ccc(C#N)cc3)n2)c(C)n1Cc1ccco1	58*	-1	-5	62	-18	1	12
CC(C)CSC1=NSC2=NC(=O)/C(=C\c3ccccc3)C(=N)N12	43*	-3	-5	-3	-7	69*	8
Cc1nc(Nc2ccc(S(N)(=O)=O)cc2)oc1C	81*	-1	3	16	-4	-13	1
COc1ccccc1OCC(=O)N/N=C/C=C/c1ccc([N+](=O)[O-])o1	46*	-3	-3	31	-23	2	-1
CCOc1ccc(C(=O)N/N=C/c2cccc3cccnc23)cc1	1	2	-3	-16	-21	·	·
O=C(O)CCCCCCCCCCCc1ccccc1	38*	0	-2	8	-26	70*	-37

High-throughput results: PubChem, several laboratories
